ChEMBL document CHEMBL1828575, “Design, synthesis and antiproliferative activities of biarylolefins based on polyhydroxylated and carbohydrate scaffolds” (Eur J Med Chem, 2011)

Assays:
Format in all cases: functional
SK-MEL-5 = assay: Antitumor activity against human SK-MEL-5 cells after 48 hrs by SRB assay; conditions: SK-MEL-5, 48 h
Outline: (§1)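 NCI60 panel cells grown in RPMI 1640 with 5% FBS and 2 mM L-glutamine, plated at 5000–40,000 cells/well and preincubated 24 h at 37 °C, 5% CO₂. Compound was added from DMSO at five concentrations, 10-fold or 1/2 log dilutions, then incubated 48 h.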

Malme-3M = assay: Antitumor activity against human MALME-3M cells after 48 hrs by SRB assay
Outline: (§2)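 NCI60 panel in RPMI 1640 with 5% FBS and 2 mM L-glutamine. Cells were plated at 5000–40,000/well by doubling time, held 24 h, then time-zero plates were TCA-fixed. Five concentrations (10-fold or half-log dilutions of DMSO stocks) were applied for 48 h at 37 °C, 5% CO2. Cells were fixed with cold TCA (10% final adherent, 16% suspension) and stained with 0.4% SRB. Bound dye was dissolved in 10 mM Tris and read at 515 nm. GI50, TGI and LC50 were calculated per line.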

OVCAR-5 = assay: Cytotoxicity against human OVCAR5 cells assessed as cellular growth at 10 uM after 48 hrs by SRB assay
Outline: (§3)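 NCI-60 panel lines grown in RPMI 1640 with 5% FBS and 2 mM L-glutamine. Plated at 5000–40,000 cells/well and preincubated 24 h at 37 °C, 5% CO₂, with time-zero plates fixed in TCA. Compounds, dissolved in DMSO and diluted in medium, were applied for 48 h. Cells were TCA-fixed (10% final for adherent, 16% for suspension) and stained with 0.4% SRB in 1% acetic acid. Dye was solubilised in 10 mM Tris base and read at 515 nm; growth was expressed as a percentage of untreated control.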

SF-268 = assay: Antitumor activity against human SF268 cells after 48 hrs by SRB assay; conditions: SF-268, 48 h; outline: as §2
M14 = assay: Cytotoxicity against human M14 cells assessed as cellular growth at 10 uM after 48 hrs by SRB assay
Outline: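 NCI60 single-dose screen of cells in RPMI 1640 with 5% FBS and 2 mM L-glutamine, preincubated 24 h at 37 °C, 5% CO₂. Cells were then exposed 48 h to compound added from DMSO stock. TCA-fixed, stained with 0.4% SRB in 1% acetic acid, dye solubilised in 10 mM Tris base and read at 515 nm. Growth is given as percent of untreated control.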

[1] = Cytotoxicity against human NCI60 cells assessed as cellular growth at 10 uM after 48 hrs by SRB assay relative to untreated control; outline: as §3
MDA-MB-435 = assay: Antitumor activity against human MDA-MB-435 cells after 48 hrs by SRB assay; conditions: MDA-MB-435, 48 h; outline: as §2
HL-60(TB) = assay: Antitumor activity against human HL-60(TB) cells after 48 hrs by SRB assay; conditions: HL-60, 48 h
Outline: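 NCI60 screen: cells grown in RPMI 1640 with 5% FBS and 2 mM L-glutamine, plated at 5000–40,000 cells/well by doubling time, preincubated 24 h at 37 °C with 5% CO2. Compounds were diluted from DMSO stocks and given for 48 h, at five concentrations for dose response. A time-zero plate was TCA-fixed. Cells were TCA-fixed, stained with 0.4% SRB and read at 515 nm, with growth expressed relative to untreated controls.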

RPMI-8226 = assay: Cytotoxicity against human RPMI8226 cells assessed as cellular growth at 10 uM after 48 hrs by SRB assay; outline: as §3
IGROV-1 = assay: Antitumor activity against human IGROV1 cells after 48 hrs by SRB assay; conditions: IGROV-1, 48 h; outline: as §2
HCC 2998 = assay: Antitumor activity against human HCC2998 cells after 48 hrs by SRB assay; conditions: HCC 2998, 48 h; outline: as §2
TK-10 = assay: Antitumor activity against human TK10 cells after 48 hrs by SRB assay; conditions: TK-10, 48 h; outline: as §1
SK-OV-3 = assay: Cytotoxicity against human SKOV3 cells assessed as cellular growth at 10 uM after 48 hrs by SRB assay; outline: as §3
RXF 393 = assay: Antitumor activity against human RXF393 cells after 48 hrs by SRB assay; conditions: RXF 393, 48 h; outline: as §2
UACC-62 = assay: Antitumor activity against human UACC62 cells after 48 hrs by SRB assay; conditions: UACC-62, 48 h; outline: as §1
HCT-116 = assay: Antitumor activity against human HCT116 cells after 48 hrs by SRB assay; conditions: HCT-116, 48 h; outline: as §2
NCI-H322M = assay: Antitumor activity against human NCI-H322M cells after 48 hrs by SRB assay; outline: as §2
HT-29 = assay: Antiproliferative activity against human HT-29 cells after 48 hrs by SRB assay; conditions: HT-29, 48 h; outline: as §2
MOLT-4 = assay: Cytotoxicity against human MOLT4 cells assessed as cellular growth at 10 uM after 48 hrs by SRB assay; outline: as §3
OVCAR-3 = assay: Cytotoxicity against human OVCAR3 cells assessed as cellular growth at 10 uM after 48 hrs by SRB assay; outline: as §3
[2] = read-out: pLC50 (the source's name) (converted)
[3] = read-out: LC50 (the source's name)

## COc1cc(/C(=C2\O[C@@H]([C@H]3COC(C)(C)O3)[C@H]3OC(C)(C)O[C@@H]23)c2ccc3ccccc3c2)cc(OC)c1OC
SK-MEL-5
  GI50: 4.07 µM
  LC50: 51.4 µM
  TGI: 15.4 µM
Malme-3M
  GI50: 2070 nM
  LC50 (concentration killing 50% of cells present at time zero): > 100 µM
  TGI: 5.59 µM
OVCAR-5
  Activity: 38.17%
SF-268
  LC50 (concentration killing 50% of cells relative to time zero): > 100 µM
SF-268; read-out: GI50
  GI50: 3.13 µM
SF-268; read-out: TGI
  TGI: 15.9 µM
SF-268; read-out: pGI50 (converted)
  GI50: 3.09 µM
SF-268; [2]
  CC50: > 100 µM
SF-268; read-out: pTGI (converted)
  TGI: > 100 µM
M14
  Activity: 62.78%
[1]
  Activity: 30%
MDA-MB-435
  GI50: 3.61 µM
  TGI: 17.5 µM
MDA-MB-435; [3]
  CC50: > 100 µM
HL-60(TB); read-out: GI50
  GI50: 74.9 µM
HL-60(TB); [3]
  CC50: > 100 µM
HL-60(TB); read-out: TGI
  TGI: > 100 µM
HL-60(TB); read-out: pGI50 (converted)
  GI50: 74.1 µM
HL-60(TB); [2]
  CC50: > 100 µM
HL-60(TB); read-out: pTGI (converted)
  TGI: > 100 µM
RPMI-8226
  Activity: 36.83%
IGROV-1; read-out: GI50
  GI50: 3.3 µM
IGROV-1; [3]
  CC50: > 100 µM
IGROV-1; read-out: TGI
  TGI: > 100 µM
IGROV-1; read-out: pGI50 (converted)
  GI50: 2.82 µM
IGROV-1; [2]
  CC50: > 100 µM
IGROV-1; read-out: pTGI
  TGI: > 100 µM
HCC 2998; read-out: GI50
  GI50: 6.47 µM
HCC 2998; [3]
  CC50: > 100 µM
HCC 2998; read-out: TGI
  TGI: > 100 µM
HCC 2998; read-out: pGI50 (converted)
  GI50: 6.46 µM
HCC 2998; [2]
  CC50: > 100 µM
HCC 2998; read-out: pTGI (converted)
  TGI: > 100 µM
TK-10; read-out: GI50
  GI50: 3.2 µM
TK-10; [3]
  CC50: > 100 µM
TK-10; read-out: TGI
  TGI: 7.2 µM
TK-10; read-out: pGI50 (converted)
  GI50: 3.16 µM
TK-10; [2]
  CC50: > 100 µM
TK-10; read-out: pTGI (converted)
  TGI: 7.24 µM
SK-OV-3
  Activity: 51.39%
RXF 393
  GI50: 2540 nM
  TGI: 5.99 µM
RXF 393; [3]
  CC50: 32.6 µM
UACC-62; read-out: GI50
  GI50: 7.13 µM
UACC-62; [3]
  CC50: > 100 µM
UACC-62; read-out: TGI
  TGI: 67.9 µM
UACC-62; read-out: pGI50 (converted)
  GI50: 3.31 µM
UACC-62; [2]
  CC50: > 100 µM
UACC-62; read-out: pTGI (converted)
  TGI: 67.6 µM
HCT-116
  GI50: 2510 nM
  LC50 (concentration giving 50% net cell kill): 20.6 µM
  TGI: 5.7 µM
NCI-H322M; read-out: GI50
  GI50: 6.74 µM
NCI-H322M; [3]
  CC50: > 100 µM
NCI-H322M; read-out: TGI
  TGI: > 100 µM
NCI-H322M; read-out: pGI50 (converted)
  GI50: 5.75 µM
NCI-H322M; [2]
  CC50: > 100 µM
NCI-H322M; read-out: pTGI
  TGI: > 100 µM
HT-29
  LC50 (50% net cell kill): > 100 µM
HT-29; read-out: GI50
  GI50: 6 µM
HT-29; read-out: TGI
  TGI: > 100 µM
HT-29; read-out: pGI50 (converted)
  GI50: 6.03 µM
HT-29; [2]
  CC50: > 100 µM
HT-29; read-out: pTGI (converted)
  TGI: > 100 µM
MOLT-4
  Activity: 62.4%
OVCAR-3
  Activity: -6.76%
